Target: T1, NAD-dependent protein deacetylase sirtuin-2 (Homo sapiens) (UniProt Q8IXJ6)
T1 sequence (whole entry): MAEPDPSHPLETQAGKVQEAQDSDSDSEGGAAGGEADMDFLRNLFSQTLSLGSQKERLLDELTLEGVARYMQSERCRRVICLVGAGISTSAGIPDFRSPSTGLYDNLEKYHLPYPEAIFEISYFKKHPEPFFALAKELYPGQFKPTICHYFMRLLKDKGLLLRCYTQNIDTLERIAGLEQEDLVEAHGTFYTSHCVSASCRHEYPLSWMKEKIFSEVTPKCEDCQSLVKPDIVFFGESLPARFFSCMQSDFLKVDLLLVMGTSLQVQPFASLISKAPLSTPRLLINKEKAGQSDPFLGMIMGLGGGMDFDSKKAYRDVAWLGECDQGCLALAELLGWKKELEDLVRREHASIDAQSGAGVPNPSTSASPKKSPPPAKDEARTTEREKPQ
Experiment: Inhibition of recombinant human C-terminal His-tagged SIRT2 (50 to 389 end residues) expressed in Escherichia coli at 10 uM using p53 derived (379 to 382 residues) fluorogenic peptide substrate RHKK(Ac)-AMC preincubated for 10 mins followed by substrate addition in presence of NAD+ by fluorescence assay relative to control
Summary of the method: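 Two-step fluorogenic assay with p53 379–382 RHKK(Ac)-AMC. Compound (from 10 mM DMSO stock) preincubated ~10 min with human SIRT before substrate addition. Developer then releases fluorophore, read at ex 360/em 460 nm.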

| Compound | inhibition [%] |
| --- | --- |
| COc1ccccc1NC1CCc2c(sc3ncn(Cc4cccc(-c5ccccc5)c4)c(=O)c23)C1 (centres undefined) | 26 |
| O=c1c2c3c(sc2ncn1Cc1ccc2ccccc2c1)CC(NC1CCOCC1)CC3 (centres undefined) | 52 |
| O=c1c2c3c(sc2ncn1Cc1cccc(-c2ccccc2)c1)CC(NC1CCCc2ccccc21)CC3 (centres undefined) | 22 |
| N#Cc1ccc(CNC2CCc3c(sc4ncn(Cc5ccc6ccccc6c5)c(=O)c34)C2)cc1 (centres undefined) | 67 |
| O=c1c2c3c(sc2ncn1Cc1cccc2ccccc12)CC(NC1CCCc2ccccc21)CC3 (centres undefined) | 51 |
| O=c1c2c3c(sc2ncn1Cc1ccc2ccccc2c1)CC(NCCN1CCOCC1)CC3 (centres undefined) | 47 |
| COc1ccc(Cn2cnc3sc4c(c3c2=O)CCC(NCc2ccccc2F)C4)c2ccccc12 (centres undefined) | 71 |
| O=c1c2c3c(sc2ncn1Cc1cccc2ccccc12)CC(NCC1CCOC1)CC3 (centres undefined) | 72 |
| CC(=O)NCCNC1CCc2c(sc3ncn(Cc4cccc(-c5ccccc5)c4)c(=O)c23)C1 (centres undefined) | 65 |
| COc1ccc2ccccc2c1Cn1cnc2sc3c(c2c1=O)CCC(NCc1ccccc1F)C3 (centres undefined) | 64 |
| Cc1cccc(NC2CCc3c(sc4ncn(Cc5ccc6ccccc6c5)c(=O)c34)C2)c1 (centres undefined) | 31 |
| O=c1c2c3c(sc2ncn1Cc1cccc2ccccc12)CC(NC1CCc2ccccc21)CC3 (centres undefined) | 58 |
| COc1ccccc1CCNC1CCc2c(sc3ncn(Cc4cccc5ccccc45)c(=O)c23)C1 (centres undefined) | 60 |
| COc1ccc(NC2CCc3c(sc4ncn(Cc5cccc(-c6ccccc6)c5)c(=O)c34)C2)cc1 (centres undefined) | 31 |
| O=c1c2c3c(sc2ncn1Cc1ccc2ccccc2c1)CC(NC1CCCc2ccccc21)CC3 (centres undefined) | 37 |
| O=c1c2c3c(sc2ncn1Cc1cccc(-c2ccccc2)c1)CC(Nc1ccc(F)cc1)CC3 (centres undefined) | 52 |
| COc1cccc(NC2CCc3c(sc4ncn(Cc5ccc6ccccc6c5)c(=O)c34)C2)c1 (centres undefined) | 37 |
| O=c1c2c3c(sc2ncn1Cc1cccc2cccnc12)CC(NCC1CCOC1)CC3 (centres undefined) | 60 |
| O=c1c2c3c(sc2ncn1Cc1cccc2ccccc12)CC(NC1CCCC1)CC3 (centres undefined) | 61 |
| CC(=O)NCCNC1CCc2c(sc3ncn(Cc4cccc5ccccc45)c(=O)c23)C1 (centres undefined) | 28 |
| COc1ccccc1CCNC1CCc2c(sc3ncn(Cc4c(OC)ccc5ccccc45)c(=O)c23)C1 (centres undefined) | 65 |
| Cc1cccc(NC2CCc3c(sc4ncn(Cc5cccc(-c6ccccc6)c5)c(=O)c34)C2)c1 (centres undefined) | 28 |
| COCCNC1CCc2c(sc3ncn(Cc4ccc(OC)c5ccccc45)c(=O)c23)C1 (centres undefined) | 70 |
| COc1cccc(Cn2cnc3sc4c(c3c2=O)CCC(NCCc2ccncc2)C4)c1 (centres undefined) | 39 |
| COc1ccc2ccccc2c1Cn1cnc2sc(CCN)c(C)c2c1=O | 25 |
| COc1ccccc1NC1CCc2c(sc3ncn(Cc4ccc5ccccc5c4)c(=O)c23)C1 (centres undefined) | 36 |
| COc1cccc(Cn2cnc3sc4c(c3c2=O)CCC(NC2CCc3ccccc32)C4)c1 (centres undefined) | 64 |

| Compound | inhibition [%] |
| --- | --- |
| COc1ccc2ccccc2c1Cn1cnc2sc3c(c2c1=O)CCC(NCc1ccccc1Cl)C3 (centres undefined) | 40 |
| COc1ccc(NC2CCc3c(sc4ncn(Cc5ccc(OC)c6ccccc56)c(=O)c34)C2)cc1 (centres undefined) | 41 |
| Cc1ccc(NC2CCc3c(sc4ncn(Cc5ccc6ccccc6c5)c(=O)c34)C2)cc1 (centres undefined) | 29 |
| COc1cccc(Cn2cnc3sc4c(c3c2=O)CCC(NCC2CCCCC2)C4)c1 (centres undefined) | 62 |
| O=c1c2c3c(sc2ncn1Cc1cccc2ccccc12)CC(Nc1ccc2c(c1)OCO2)CC3 (centres undefined) | 29 |
| COc1cccc(CNC2CCc3c(sc4ncn(Cc5cccc6cccnc56)c(=O)c34)C2)c1 (centres undefined) | 78 |
| COc1ccc2ccccc2c1Cn1cnc2sc3c(c2c1=O)CCC(NCCN1CCOCC1)C3 (centres undefined) | 70 |
| O=c1c2c3c(sc2ncn1Cc1cccc2ccccc12)CC(NCc1cccc(F)c1)CC3 (centres undefined) | 65 |
| COCCNC1CCc2c(sc3ncn(Cc4cccc5ccccc45)c(=O)c23)C1 (centres undefined) | 35 |
| CC(=O)NCCNC1CCc2c(sc3ncn(Cc4ccc5ccccc5c4)c(=O)c23)C1 (centres undefined) | 47 |
| O=c1c2c3c(sc2ncn1Cc1ccc2ccccc2c1)CC(NC1CCc2ccccc21)CC3 (centres undefined) | 60 |
| Cc1cccc(NC2CCc3c(sc4ncn(Cc5cccc6ccccc56)c(=O)c34)C2)c1 (centres undefined) | 41 |
| COc1ccc2ccccc2c1Cn1cnc2sc3c(c2c1=O)CCC(NCCNC(C)=O)C3 (centres undefined) | 44 |
| O=c1c2c3c(sc2ncn1Cc1ccc2ccccc2c1)CC(NCc1ccc(Cl)cc1)CC3 (centres undefined) | 49 |
| COc1ccc(Cn2cnc3sc4c(c3c2=O)CCC(NCc2cccc(Cl)c2)C4)c2ccccc12 (centres undefined) | 6.5 |
| O=c1c2c3c(sc2ncn1Cc1cccc2ccccc12)CC(NCc1ccccc1Cl)CC3 (centres undefined) | 46 |
| COc1cccc(NC2CCc3c(sc4ncn(Cc5cccc6cccnc56)c(=O)c34)C2)c1 (centres undefined) | 67 |
| O=c1c2c3c(sc2ncn1Cc1ccc2ccccc2c1)CC(NCCC1CCCCC1)CC3 (centres undefined) | 59 |
| O=c1c2c3c(sc2ncn1Cc1cccc(-c2ccccc2)c1)CC(NC1CCc2ccccc21)CC3 (centres undefined) | 45 |
| COc1ccc(Cn2cnc3sc4c(c3c2=O)CCC(NCCN2CCOCC2)C4)c2ccccc12 (centres undefined) | 76 |
| COc1ccc2ccccc2c1Cn1cnc2sc3c(c2c1=O)CCC(NCc1ccc(C#N)cc1)C3 (centres undefined) | 75 |
| O=c1c2c3c(sc2ncn1Cc1cccc2cccnc12)CC(NCC1CCCO1)CC3 (centres undefined) | 58 |
| N#Cc1ccc(CNC2CCc3c(sc4ncn(Cc5cccc(-c6ccccc6)c5)c(=O)c34)C2)cc1 (centres undefined) | 75 |
| O=c1c2c3c(sc2ncn1Cc1cccc2ccccc12)CC(NC1CCOCC1)CC3 (centres undefined) | 59 |
| COc1ccccc1NC1CCc2c(sc3ncn(Cc4cccc5ccccc45)c(=O)c23)C1 (centres undefined) | 22 |
| O=c1c2c3c(sc2ncn1Cc1cccc2cccnc12)CC(NCc1ccccc1F)CC3 (centres undefined) | 49 |
| COc1ccccc1Cn1cnc2sc3c(c2c1=O)CCC(NCC1CCCO1)C3 (centres undefined) | 27 |

Further lines, results first:

| inhibition [%] | Compound |
| --- | --- |
| 42 | O=c1c2c3c(sc2ncn1Cc1ccccc1)CC(NCc1cccnc1)CC3 (centres undefined) |
| 26 | O=c1c2c3c(sc2ncn1Cc1ccccc1)CC(NCc1ccccn1)CC3 (centres undefined) |
| 74 | Cc1nn(C)c(C)c1CNC1CCc2c(sc3ncn(Cc4cccc5cccnc45)c(=O)c23)C1 (centres undefined) |
| 64 | COc1cccc(Cn2cnc3sc4c(c3c2=O)CCC(NCc2ccccc2)C4)c1 (centres undefined) |
| 70 | COCCNC1CCc2c(sc3ncn(Cc4cccc(-c5ccccc5)c4)c(=O)c23)C1 (centres undefined) |
| 64 | COc1cccc(Cn2cnc3sc4c(c3c2=O)CCC(NCc2ccccc2OC)C4)c1 (centres undefined) |
| 33 | COc1cccc(Cn2cnc3sc4c(c3c2=O)CCC(NCc2ccco2)C4)c1 (centres undefined) |
| 49 | O=c1c2c3c(sc2ncn1Cc1ccc2ccccc2c1)CC(NCc1cccc(Cl)c1)CC3 (centres undefined) |
| 50 | COc1ccc2ccccc2c1Cn1cnc2sc3c(c2c1=O)CCC(NCc1cccc(Cl)c1)C3 (centres undefined) |
| 67 | COc1ccc(CNC2CCc3c(sc4ncn(Cc5ccccc5OC)c(=O)c34)C2)cc1 (centres undefined) |
| 45 | COc1ccccc1Cn1cnc2sc3c(c2c1=O)CCC(NCc1cncnc1)C3 (centres undefined) |
| 32 | Cc1nn(C)c(C)c1CNC1CCc2c(sc3ncn(Cc4ccccc4)c(=O)c23)C1 (centres undefined) |
| 63 | O=c1c2c3c(sc2ncn1Cc1cccc(-c2ccccc2)c1)CC(NCc1cccc(F)c1)CC3 (centres undefined) |
| 18 | COc1cccc(Cn2cnc3sc4c(c3c2=O)CCC(NCc2cncnc2)C4)c1 (centres undefined) |
| 18 | COc1cccc(Cn2cnc3sc4c(c3c2=O)CCC(NCc2ccccn2)C4)c1 (centres undefined) |
| 66 | O=c1c2c3c(sc2ncn1Cc1cccc(-c2ccccc2)c1)CC(NCc1cccs1)CC3 (centres undefined) |
| 43 | O=c1c2c3c(sc2ncn1Cc1cccc(-c2ccccc2)c1)CC(NCc1ccccc1F)CC3 (centres undefined) |
| 56 | O=c1c2c3c(sc2ncn1Cc1ccc2ccccc2c1)CC(NCc1cccc(F)c1)CC3 (centres undefined) |

| inhibition [%] | Compound |
| --- | --- |
| 67 | Cc1noc(C)c1CNC1CCc2c(sc3ncn(Cc4ccc5ccccc5c4)c(=O)c23)C1 (centres undefined) |
| 56 | O=c1c2c3c(sc2ncn1Cc1cccc(-c2ccccc2)c1)CC(NCc1ccc(Cl)cc1)CC3 (centres undefined) |
| 33 | O=c1c2c3c(sc2ncn1Cc1ccccc1)CC(NCc1ccco1)CC3 (centres undefined) |
| 33 | O=c1c2c3c(sc2ncn1Cc1ccccc1)CC(NCc1ccncc1)CC3 (centres undefined) |
| 43 | O=c1c2c3c(sc2ncn1Cc1cccc(-c2ccccc2)c1)CC(NCc1cccc(Cl)c1)CC3 (centres undefined) |
| 59 | O=c1c2c3c(sc2ncn1Cc1ccccc1)CC(NC1CCc2ccccc21)CC3 (centres undefined) |
| 45 | COCCNC1CCc2c(sc3ncn(Cc4ccc5ccccc5c4)c(=O)c23)C1 (centres undefined) |
| 44 | COCCNC1CCc2c(sc3ncn(Cc4c(OC)ccc5ccccc45)c(=O)c23)C1 (centres undefined) |
| 56 | COc1ccc(CNC2CCc3c(sc4ncn(Cc5ccccc5OC)c(=O)c34)C2)cn1 (centres undefined) |
| 66 | O=c1c2c3c(sc2ncn1Cc1cccc2ccccc12)CC(NCc1ccccc1)CC3 (centres undefined) |
| 62 | O=c1c2c3c(sc2ncn1Cc1ccc2ccccc2c1)CC(NCc1cccs1)CC3 (centres undefined) |
| 56 | O=c1c2c3c(sc2ncn1Cc1ccccc1)CC(NCC1CCCCC1)CC3 (centres undefined) |
| 18 | O=c1c2c3c(sc2ncn1Cc1ccccc1)CC(NCCc1ccncc1)CC3 (centres undefined) |
| 14 | COc1cccc(Cn2cnc3sc4c(c3c2=O)CCC(NCc2c(C)nn(C)c2C)C4)c1 (centres undefined) |
| 71 | COc1ccc(CNC2CCc3c(sc4ncn(Cc5cccc(OC)c5)c(=O)c34)C2)cc1 (centres undefined) |
| 60 | Cc1noc(C)c1CNC1CCc2c(sc3ncn(Cc4cccc(-c5ccccc5)c4)c(=O)c23)C1 (centres undefined) |
| 27 | COc1cccc(Cn2cnc3sc4c(c3c2=O)CCC(NCc2cccnc2)C4)c1 (centres undefined) |
